target: T1, Neuropeptide Y receptor type 5 (Homo sapiens, UniProt Q15761); test: Binding affinity for human Neuropeptide Y receptor type 5 in HEK293 cells; format: cell-based
T1 sequence (Q15761 whole entry): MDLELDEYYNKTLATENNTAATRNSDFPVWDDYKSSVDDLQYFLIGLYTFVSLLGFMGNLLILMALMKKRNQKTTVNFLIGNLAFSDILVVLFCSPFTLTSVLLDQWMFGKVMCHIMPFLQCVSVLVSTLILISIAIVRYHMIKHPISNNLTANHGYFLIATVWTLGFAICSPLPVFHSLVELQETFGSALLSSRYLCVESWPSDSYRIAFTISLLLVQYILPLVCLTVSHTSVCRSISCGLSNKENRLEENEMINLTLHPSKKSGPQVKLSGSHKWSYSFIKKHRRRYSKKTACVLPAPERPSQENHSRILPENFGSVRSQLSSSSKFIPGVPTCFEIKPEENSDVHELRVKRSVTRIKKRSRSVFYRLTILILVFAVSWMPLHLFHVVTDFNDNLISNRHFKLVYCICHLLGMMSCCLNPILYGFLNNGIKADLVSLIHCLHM
Method in brief: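 Membranes from HEK293 cells stably transfected with human NPY5 cDNA, prepared in 20 mM HEPES buffer with NaCl, 0.22 mM KH2PO4, 1.3 mM CaCl2, 0.8 mM MgSO4, pH 7.4. Centrifuged, washed, membrane radioactivity gamma-counted. Non-specific binding with 300 nM NPY. IC50 is 50% inhibition of specific binding, averaged over ≥2 experiments.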

Row | SMILES | IC50
1 | O=C(NC1=NC2CCc3cc(O)ccc3C2C1)[C@H]1CC[C@H](CNS(=O)(=O)c2ccccc2)CC1 (stereo partly drawn) | 9 nM
2 | COc1ccc2c(c1)CCC1N=C(NC(=O)[C@H]3CC[C@H](CNS(=O)(=O)c4ccccc4)CC3)CC21 (stereo partly drawn) | 91 nM
3 | N[C@@H](CCCCNS(=O)(=O)c1ccccc1F)C(=O)NC1=NC2CCc3cc(F)ccc3C2C1 (stereo partly drawn) | 202 nM
4 | COc1ccc2c(c1)CCC(NCCc1ccc(OC)c(OC)c1)C2Cc1ccccc1 (stereo not drawn) | ~1000 nM
5 | O=S(=O)(NC[C@H]1CC[C@H](CNC2=NC3CCc4cc(O)ccc4C3C2)CC1)c1ccccc1 (stereo partly drawn) | 1 nM
6 | O=S(=O)(NC[C@H]1CC[C@H](CNC2=NC3CCc4ccccc4C3C2)CC1)c1ccccc1 (stereo partly drawn) | 39 nM
7 | O=C(NC1=NC2CCc3ccccc3C2C1)[C@H]1CC[C@H](CNS(=O)(=O)c2ccccc2)CC1 (stereo partly drawn) | 60 nM
8 | O=C(NC1=NC2CCc3cc(Cl)ccc3C2C1)[C@H]1CC[C@H](CNS(=O)(=O)c2ccccc2)CC1 (stereo partly drawn) | 111 nM
9 | O=S(=O)(NC[C@H]1CC[C@H](CNC2=NC3CCc4cc(Cl)ccc4C3C2)CC1)c1ccccc1 (stereo partly drawn) | 54 nM
10 | COc1ccc2c(c1)CCC1N=C(NC(C)=O)CC21 (stereo not drawn) | > 1000 nM
11 | COc1ccc2c(c1)CCC1N=C(NC[C@H]3CC[C@H](CNS(=O)(=O)c4ccccc4)CC3)CC21 (stereo partly drawn) | 57 nM
12 | COc1ccc2c(c1)CCC1N=C(NC(=O)[C@H]3CC[C@H](CNS(=O)(=O)c4ccccc4F)CC3)CC21 (stereo partly drawn) | 121 nM
13 | COc1ccc2c(c1)CCC1N=C(NC[C@H]3CC[C@H](CNS(=O)(=O)c4ccccc4F)CC3)CC21 (stereo partly drawn) | 35 nM
